Reference: ChEMBL document CHEMBL3102836, “Dioxatricyclic and oxabicyclic polyketides from Trichocladium opacum” (J Nat Prod, 2014)
Calls of active or inactive are those of the source. The calls are words filed in the database; no cut-off is given here.

What was measured:
Format in all cases: functional, cell-based
HeLa [1] = assay: Cytotoxicity against human HeLa cells at 20 ug/ml after 48 hrs by MTS assay
Summary of the method: (§1)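 Single-concentration test at 20 μg/mL. Triplicate wells seeded at (2−5) × 10^3 cells, attached overnight, then medium replaced with compound-containing medium (100 mM DMSO stock; vehicle wells 0.1% DMSO); cisplatin positive control. 48 h exposure at 37 °C, humidified 5% CO2. MTS added, 90 min at 37 °C in dark, read at 490 nm.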

A549 [2] = assay: Cytotoxicity against human A549 cells at 20 ug/ml after 48 hrs by MTS assay; summary of the method: as §1
HCT-116 [3] = assay: Cytotoxicity against human HCT116 cells at 20 ug/ml after 48 hrs by MTS assay; summary of the method: as §1
SW480 [4] = assay: Cytotoxicity against human SW480 cells at 20 ug/ml after 48 hrs by MTS assay; summary of the method: as §1
SW480 [5] = assay: Cytotoxicity against human SW480 cells after 48 hrs by MTS assay; conditions: SW480, 48 h
Summary of the method: (§2)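 Triplicate wells seeded at (2−5) × 10^3 cells (by growth rate), attached overnight, then medium replaced with medium carrying serial dilutions from 100 mM DMSO stocks (vehicle wells 0.1% DMSO); cisplatin positive control. 48 h at 37 °C, humidified 5% CO2. MTS added, 90 min at 37 °C in dark, absorbance 490 nm; IC50 reported.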

HCT-116 [6] = assay: Cytotoxicity against human HCT116 cells after 48 hrs by MTS assay; conditions: HCT-116, 48 h; summary of the method: as §2
A549 [7] = assay: Cytotoxicity against human A549 cells after 48 hrs by MTS assay; conditions: A549, 48 h; summary of the method: as §2
HeLa [8] = assay: Cytotoxicity against human HeLa cells after 48 hrs by MTS assay; summary of the method: as §2

SMILES	Activity (HeLa [1])	Activity (A549 [2])	Activity (HCT-116 [3])	Activity (SW480 [4])	IC50 (SW480 [5]) [µM]	IC50 (HCT-116 [6]) [µM]	IC50 (A549 [7]) [µM]	IC50 (HeLa [8]) [µM]
C[C@@H]1C=C[C@H](O)[C@H]2O[C@@]3(C)OC(=O)[C@@]12[C@H]3O	inactive	inactive	inactive	inactive				
C[C@@H]1CC[C@H](O)[C@H]2O[C@@]3(C)OC(=O)[C@@]12[C@H]3O	inactive				51.9	56.6	61	
C[C@@H]1C=C[C@H](O)[C@H]2O[C@@]3(C)OC(=O)[C@@]12[C@@H]3O	inactive				54.9	48.8	83.6	
C[C@@H](O)[C@@H](O)[C@]12C(=O)O[C@H](C=C[C@@H]1C)[C@H]2O					43.6	41.7	52.3	44.3
COC(=O)[C@]12[C@H](C)[C@H](C[C@H](O)[C@H]1O)O[C@H]2C(C)=O	inactive	inactive	inactive	inactive				
